Measurements as given in ChEMBL document CHEMBL3091366, “New 5-Aryl-1H-imidazoles display in vitro antitumor activity against apoptosis-resistant cancer models, including melanomas, through mitochondrial targeting” (J Med Chem, 2013).
The source made the active and inactive calls. The calls are words filed in the database; no cut-off is given here.

What was measured:
[1] = tested on: SF-268; experiment: Cytotoxicity against human SF268 cells assessed as residual growth at 10 uM; format: functional
[2] = tested on: U-251; experiment: Cytotoxicity against human U251 cells assessed as residual growth at 10 uM; format: functional
[3] = tested on: MOLT-4; experiment: Cytotoxicity against human MOLT4 cells assessed as residual growth at 10 uM; format: functional
[4] = tested on: SW-620; experiment: Cytotoxicity against human SW620 cells assessed as residual growth at 10 uM; format: functional
[5] = tested on: 786-0; experiment: Cytotoxicity against human 786-0 cells assessed as residual growth at 10 uM; format: functional
[6] = tested on: SNB-19; experiment: Cytotoxicity against human SNB19 cells assessed as residual growth at 10 uM; format: functional
[7] = tested on: SR; experiment: Cytotoxicity against human SR cells assessed as residual growth at 10 uM; format: functional
[8] = tested on: T98G; experiment: Cytotoxicity against apoptotic-resistant human T98G cells assessed as growth inhibition after 72 hrs by MTT-based colorimetric assay; format: functional, cell-based; settings: Homo sapiens, T98G, 72 h
Method in brief: (§1)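 MTT colorimetric assay, 72 h exposure to the fumarate salt. Read-out is reduction of MTT to formazan by living cells. IC50 is the concentration that reduces the whole cell population by 50%. Six replicates per condition. Where compounds were not tested on every line, apoptosis-sensitive lines were PC3, MCF-7, LoVo and B16F10, and apoptosis-resistant lines were U373, T98G, A549 and SK-MEL-28.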

[9] = tested on: Malme-3M; experiment: Cytotoxicity against human MALME-3M cells assessed as residual growth at 10 uM; format: functional
[10] = tested on: NCI-H522; experiment: Cytotoxicity against human NCI-H522 cells assessed as residual growth at 10 uM; format: functional
[11] = Cytotoxicity against human UACC257 cells assessed as residual growth at 10 uM; format: functional, UACC-257
[12] = tested on: SK-MEL-28; experiment: Cytotoxicity against human SK-MEL-28 cells assessed as residual growth at 10 uM; format: functional
[13] = tested on: SK-MEL-28; experiment: Cytotoxicity against apoptotic-resistant human SK-MEL-28 cells assessed as growth inhibition after 72 hrs by MTT-based colorimetric assay; format: functional, cell-based; settings: Homo sapiens, SK-MEL-28, 72 h; method in brief: as §1
[14] = tested on: SF-539; experiment: Cytotoxicity against human SF539 cells assessed as residual growth at 10 uM; format: functional
[15] = tested on: Melanoma cell; experiment: Cytotoxicity against human Melanoma cells assessed as growth inhibition after 72 hrs by MTT-based colorimetric assay; format: functional
Method in brief: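 Eleven human primary melanoma cultures treated for 72 h with the fumarate salt. Growth inhibition read by colorimetric MTT assay, with IC50 taken as 50% reduction of the cell population. Maximal concentration tested was 100 µM. Run once in sextuplicate.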

[16] = tested on: HOP-92; experiment: Cytotoxicity against human HOP92 cells assessed as residual growth at 10 uM; format: functional
[17] = tested on: HOP-62; experiment: Cytotoxicity against human HOP62 cells assessed as residual growth at 10 uM; format: functional
[18] = tested on: CAKI-1; experiment: Cytotoxicity against human Caki1 cells assessed as residual growth at 10 uM; format: functional
[19] = tested on: TK-10; experiment: Cytotoxicity against human TK10 cells assessed as residual growth at 10 uM; format: functional
[20] = tested on: A549; experiment: Cytotoxicity against human A549 cells assessed as residual growth at 10 uM; format: functional
[21] = Cytotoxicity against human UO31 cells assessed as residual growth at 10 uM; format: functional, UO-31
[22] = Cytotoxicity against HLF cells assessed as growth inhibition after 72 hrs by MTT-based colorimetric assay; format: cell-based; settings: Homo sapiens; method in brief: as §1
[23] = tested on: RXF 393; experiment: Cytotoxicity against human RXF393 cells assessed as residual growth at 10 uM; format: functional
[24] = tested on: PC-3; experiment: Cytotoxicity against human PC3 cells assessed as residual growth at 10 uM; format: functional
[25] = Cytotoxicity against human OVCAR5 cells assessed as residual growth at 10 uM; format: functional, OVCAR-5
[26] = tested on: SNB-75; experiment: Cytotoxicity against human SNB75 cells assessed as residual growth at 10 uM; format: functional
[27] = tested on: DU-145; experiment: Cytotoxicity against human DU145 cells assessed as residual growth at 10 uM; format: functional
[28] = tested on: COLO 205; experiment: Cytotoxicity against human COLO205 cells assessed as residual growth at 10 uM; format: functional
[29] = tested on: IGROV-1; experiment: Cytotoxicity against human IGROV1 cells assessed as residual growth at 10 uM; format: functional
[30] = tested on: A498; experiment: Cytotoxicity against human A498 cells assessed as residual growth at 10 uM; format: functional
[31] = tested on: RPMI-8226; experiment: Cytotoxicity against human RPMI8226 cells assessed as residual growth at 10 uM; format: functional
[32] = tested on: SK-MEL-28; experiment: Cytostatic activity against apoptotic-resistant human SK-MEL-28 cells assessed as growth inhibition at 5 uM after 48 to 72 hrs by quantitative videomicroscopy; format: functional; settings: read-out: GI
Method in brief: (§2)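 SK-MEL-28 cells exposed to 5 µM for 24, 48 and 72 h. Cell cycle was read by flow cytometry with propidium iodide plus TUNEL double staining (APO-Direct kit), in quadruplicate. Videomicroscopy photographed each field every 4 min over 72 h. Global growth is cells at a time point divided by cells at time 0; the treated/control ratio gives GGR. Cell death was judged from morphology. Run twice, in triplicate and in quadruplicate.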

[33] = tested on: SF-295; experiment: Cytotoxicity against human SF295 cells assessed as residual growth at 10 uM; format: functional
[34] = Cytotoxicity against human EKVX cells assessed as residual growth at 10 uM; format: functional
[35] = tested on: HCC 2998; experiment: Cytotoxicity against human HCC2998 cells assessed as residual growth at 10 uM; format: functional
[36] = tested on: NHDF; experiment: Cytotoxicity against human NHDF cells assessed as growth inhibition after 72 hrs by MTT-based colorimetric assay; format: cell-based; method in brief: as §1
[37] = Cytotoxicity against apoptotic-resistant human U373 cells assessed as growth inhibition after 72 hrs by MTT-based colorimetric assay; format: functional, cell-based, U-373MG ATCC; settings: Homo sapiens, U373 MG, 72 h; method in brief: as §1
[38] = tested on: OVCAR-3; experiment: Cytotoxicity against human OVCAR3 cells assessed as residual growth at 10 uM; format: functional
[39] = tested on: KM12; experiment: Cytotoxicity against human KM12 cells assessed as residual growth at 10 uM; format: functional
[40] = tested on: B16-F10; experiment: Cytotoxicity against apoptotic-sensitive mouse B16F10 cells assessed as growth inhibition after 72 hrs by MTT-based colorimetric assay; format: functional, cell-based; settings: B16-F10, 72 h; method in brief: as §1
[41] = tested on: SK-MEL-28; experiment: Cytostatic activity against apoptotic-resistant human SK-MEL-28 cells assessed as increase in cell size at 5 uM after 72 hrs by quantitative videomicroscopy; format: functional, cell-based; method in brief: as §2
[42] = tested on: NCI-H226; experiment: Cytotoxicity against human NCI-H226 cells assessed as residual growth at 10 uM; format: functional
[43] = tested on: HCT-15; experiment: Cytotoxicity against human HCT15 cells assessed as residual growth at 10 uM; format: functional
[44] = tested on: NCI-H460; experiment: Cytotoxicity against human NCI-H460 cells assessed as residual growth at 10 uM; format: functional
[45] = tested on: SK-MEL-28; experiment: Increase in cell size of human SK-MEL-28 cells at 5 uM after 24 hrs by MitoTracker Green FM-based fluorescence microscopic analysis; format: functional
Method in brief: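 SKMEL-28 cells seeded on glass coverslips 48 h before treatment at 5 µM (3 to 48 h); two washes, mitochondria stained with 100 nM MitoTracker Green FM in phenol red-free RPMI for 30 min, rinsed twice, viewed by fluorescence microscopy. Three coverslips per condition.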

[46] = tested on: SK-MEL-28; experiment: Cell cycle arrest in apoptotic-resistant human SK-MEL-28 cells at 5 uM after 24 to 72 hrs by double propidium iodide staining-based flow cytometry; format: functional; method in brief: as §2

For `C=CCCCCOc1ccccc1-c1cnc(OCCCCC=C)n1C`, the Activity [1] was 79.65%, the Activity [2] was 68.59% and the Activity [3] was 91.38%. It also gave an Activity [4] of 30.82%, an Activity [5] of 106.84% and an Activity [6] of 91.08%. For the same molecule, the Activity [7] was 30.69%, the IC50 [8] was 4 µM and the Activity [9] was 62.83%. The Activity [10] was 12.63%, the Activity [11] was 66.63% and the Activity [12] was 73.36%. The IC50 [13] was 5 µM, the Activity [14] was 81.04% and the Activity [15] was “Active”. The Activity [16] was 75.18%, the Activity [17] was 77.15% and the Activity [18] was 54.94%. It also gave an Activity [19] of 74.98%, an Activity [20] of 50.25% and an Activity [21] of 69.27%. It also gave an IC50 [22] of 22 µM, an Activity [23] of 90.54% and an Activity [24] of 73.54%. For the same molecule, the Activity [25] was 95.17%, the Activity [26] was 81.88% and the Activity [27] was 92.64%. For the same molecule, the Activity [28] was 46.04%, the Activity [29] was 62.95% and the Activity [30] was 51.15%. The Activity [31] was 80.75%, the inhibition of growth at 5 µM [32] was 50% and the Activity [33] was 70.07%. It also gave an Activity [34] of 85.23%, an Activity [35] of 61.08% and an IC50 [36] of 36 µM. It also gave an IC50 [37] of 7 µM, an Activity [38] of 51.28% and an Activity [39] of 38.37%. For the same molecule, the IC50 [40] was 7 µM, the Activity [41] was “Active” and the Activity [42] was 92.21%. The Activity [43] was 52.21%, the Activity [44] was 55.6% and the Activity [45] was “Active”. For the same molecule, the Activity [46] was “inactive”.
